Measurements: article PMC3057960 (Cancer research, 2010)
Peptide text beside a SMILES is read from it.

Legend:
[1] = In vivo stability: urine metabolite analysis by radio HPLC; details: mouse urine collected 1 hour post-injection, 3 mice
How it was run: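 Urine was collected 1 hour after tail-vein injection of radiolabelled test compound (66.3-70.6 μCi in 150 μl PBS) from 3 of the healthy biodistribution mice. Samples were diluted to 1 mL with solvent A (99.9% H2O, 0.1% TFA) and analysed by radio HPLC.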

[2] = Repeated imaging in immunocompetent mice, immune response; type: in vivo, mouse; details: up to 6 imaging sessions over 8 months, data not shown
[3] = Stability in mouse serum by radio HPLC; type: in vitro ADME; details: tracer in PBS with equal volume of mouse serum, 37°C, 4 hours
How it was run: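 Radiotracer in PBS was mixed with an equal volume of mouse serum and incubated at 37°C. Samples taken at 1 and 4 hours were quenched with one volume of solvent A (99.9% H2O, 0.1% TFA) plus one volume of DMF, centrifuged, passed through a 0.2 micron spin filter and analysed by radio HPLC.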

[4] = Ex vivo biodistribution in healthy mice; details: mouse, iv, total radioactivity
How it was run: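 Healthy mice (N=5) were anaesthetised and given 66.3-70.6 μCi (2.45-2.61 MBq) of radiolabelled test compound in 150 μl PBS by tail vein, then euthanised 1 hour post-injection. Organs were removed, weighed and gamma counted, giving %ID/g or %ID/cm3. Soft-tissue density was taken as 1 g/cm3. Lung density was lung weight divided by CT volume from pre-injection CT. Mean ± standard error mean.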

In the case of `CC(C)C[C@@H]1NC(=O)[C@@H]2CSSC[C@@H](C(=O)NCC(N)=O)NC(=O)[C@H](Cc3ccccc3)NC(=O)CNC(=O)[C@H](CC(N)=O)NC(=O)[C@@H]3CCCN3C(=O)CNC(=O)[C@@H]3CSSC[C@H](NC(=O)[C@H]([C@@H](C)O)NC(=O)[C@H](CC(C)C)NC(=O)[C@@H]4CCCN4C(=O)[C@@H]4CCCN4C(=O)[C@H](CC(N)=O)NC(=O)[C@H](CC(=O)O)NC(=O)CNC(=O)[C@H](CCCNC(=N)N)NC(=O)[C@@H]4CCCN4C(=O)[C@H](CCCNC(=N)N)NC(=O)[C@@H]4CCCN4C(=O)[C@@H](NC(=O)CNC(=O)CN4CCN(CC(=O)O)CCN(CC(=O)O)CCN(CC(=O)O)CC4)CSSC[C@H](NC(=O)CNC(=O)[C@H](C)NC1=O)C(=O)N[C@@H](C(C)C)C(=O)N3)C(=O)N[C@@H](CO)C(=O)N[C@@H](CCC(N)=O)C(=O)N[C@@H](CC(=O)O)C(=O)N[C@@H](CO)C(=O)N[C@@H](CC(=O)O)C(=O)N2` [^64Cu-DOTA-knottin 2.5F, metal not drawn] (HELM PEPTIDE1{[O=C(O)CN1CCN(CC(=O)O)CCN(CC(=O)[*:2])CCN(CC(=O)O)CC1].G.C.P.R.P.R.G.D.N.P.P.L.T.C.S.Q.D.S.D.C.L.A.G.C.V.C.G.P.N.G.F.C.G.[am]}$PEPTIDE1,PEPTIDE1,3:R3-25:R3|PEPTIDE1,PEPTIDE1,15:R3-27:R3|PEPTIDE1,PEPTIDE1,21:R3-33:R3$$$V2.0; N-terminus and C-terminus assumed), the “Stability in vivo, excretion in urine” value [1] is reported as “mainly excreted intact”, the “Acute immune response on repeated imaging” value [2] is reported as “without the observation of an acute immune response” and the Serum stability [3] is reported as “highly stable”. It also gave a tissue uptake per volume at 1 h ([4]; kidneys) of 11.4 ± 1.45 %ID/mL and a tissue uptake per volume at 1 h ([4]; stomach, intestine, spleen, liver) of 1.28 to 2.53 %ID/mL.
